Data on three compounds can be found in ChEMBL document CHEMBL2202955, “Identification of Potent, Selective, Cell-Active Inhibitors of the Histone Lysine Methyltransferase EZH2” (ACS Med Chem Lett, 2012).

Assay [1] deals with EZH2/SUZ12/EED/RBBP7/RBBP4. The experiment in a line: Inhibition of PRC2 complex of FLAG-EZH2, EED, SUZ12, AEBP2 and RbAp48 using histone H3 peptide (21 to 44) as substrate and [3H]SAM after 30 mins. The class given is protein-complex assay. To be noted: read-out: Ki(app).
Assay [2] addresses T1, Histone-lysine N-methyltransferase EZH2 (Homo sapiens, UniProt Q15910). Description: Inhibition of EZH2-mediated proliferation of human DU145 cells after 6 days by chemiluminescence analysis. The class given is cell-based. To be noted: DU-145.
Target sequence in this assay (Q15910 whole entry, looked up): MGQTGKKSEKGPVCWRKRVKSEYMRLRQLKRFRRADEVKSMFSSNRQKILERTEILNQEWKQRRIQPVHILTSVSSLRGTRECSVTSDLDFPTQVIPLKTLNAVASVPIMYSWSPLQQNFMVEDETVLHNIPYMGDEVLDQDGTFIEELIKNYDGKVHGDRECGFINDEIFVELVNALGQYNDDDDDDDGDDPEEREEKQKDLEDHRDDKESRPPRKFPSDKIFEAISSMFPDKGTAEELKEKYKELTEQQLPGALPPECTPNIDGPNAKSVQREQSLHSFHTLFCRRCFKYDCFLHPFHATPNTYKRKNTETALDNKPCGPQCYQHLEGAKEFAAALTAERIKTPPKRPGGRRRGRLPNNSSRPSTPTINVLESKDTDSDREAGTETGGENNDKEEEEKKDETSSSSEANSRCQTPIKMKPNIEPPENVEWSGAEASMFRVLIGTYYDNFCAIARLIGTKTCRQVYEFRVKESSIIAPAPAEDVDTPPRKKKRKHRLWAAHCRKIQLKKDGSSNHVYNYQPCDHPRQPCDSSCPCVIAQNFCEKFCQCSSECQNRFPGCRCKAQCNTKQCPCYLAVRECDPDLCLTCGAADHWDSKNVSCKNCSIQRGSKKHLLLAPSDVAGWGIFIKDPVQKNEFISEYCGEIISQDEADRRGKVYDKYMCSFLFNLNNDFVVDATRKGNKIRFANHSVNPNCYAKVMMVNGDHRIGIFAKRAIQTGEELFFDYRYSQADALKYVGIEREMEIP
In assay [3] the target is DNA (cytosine-5)-methyltransferase 1 (Homo sapiens, UniProt P26358). The experiment in a line: Inhibition of DNMT1 using polydi-dc as substrate preincubated for 10 mins followed by addition of [3H]SAM and incubated for 60 mins. Summed up:
(§1)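 Panel of methyltransferases tested for selectivity. […] Values are the mean of at least two independent replicates.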

Assay [4] concerns the target T2, Histone-lysine N-methyltransferase EHMT2 (Homo sapiens, UniProt Q96KQ7).
T2 sequence (Q96KQ7 whole entry): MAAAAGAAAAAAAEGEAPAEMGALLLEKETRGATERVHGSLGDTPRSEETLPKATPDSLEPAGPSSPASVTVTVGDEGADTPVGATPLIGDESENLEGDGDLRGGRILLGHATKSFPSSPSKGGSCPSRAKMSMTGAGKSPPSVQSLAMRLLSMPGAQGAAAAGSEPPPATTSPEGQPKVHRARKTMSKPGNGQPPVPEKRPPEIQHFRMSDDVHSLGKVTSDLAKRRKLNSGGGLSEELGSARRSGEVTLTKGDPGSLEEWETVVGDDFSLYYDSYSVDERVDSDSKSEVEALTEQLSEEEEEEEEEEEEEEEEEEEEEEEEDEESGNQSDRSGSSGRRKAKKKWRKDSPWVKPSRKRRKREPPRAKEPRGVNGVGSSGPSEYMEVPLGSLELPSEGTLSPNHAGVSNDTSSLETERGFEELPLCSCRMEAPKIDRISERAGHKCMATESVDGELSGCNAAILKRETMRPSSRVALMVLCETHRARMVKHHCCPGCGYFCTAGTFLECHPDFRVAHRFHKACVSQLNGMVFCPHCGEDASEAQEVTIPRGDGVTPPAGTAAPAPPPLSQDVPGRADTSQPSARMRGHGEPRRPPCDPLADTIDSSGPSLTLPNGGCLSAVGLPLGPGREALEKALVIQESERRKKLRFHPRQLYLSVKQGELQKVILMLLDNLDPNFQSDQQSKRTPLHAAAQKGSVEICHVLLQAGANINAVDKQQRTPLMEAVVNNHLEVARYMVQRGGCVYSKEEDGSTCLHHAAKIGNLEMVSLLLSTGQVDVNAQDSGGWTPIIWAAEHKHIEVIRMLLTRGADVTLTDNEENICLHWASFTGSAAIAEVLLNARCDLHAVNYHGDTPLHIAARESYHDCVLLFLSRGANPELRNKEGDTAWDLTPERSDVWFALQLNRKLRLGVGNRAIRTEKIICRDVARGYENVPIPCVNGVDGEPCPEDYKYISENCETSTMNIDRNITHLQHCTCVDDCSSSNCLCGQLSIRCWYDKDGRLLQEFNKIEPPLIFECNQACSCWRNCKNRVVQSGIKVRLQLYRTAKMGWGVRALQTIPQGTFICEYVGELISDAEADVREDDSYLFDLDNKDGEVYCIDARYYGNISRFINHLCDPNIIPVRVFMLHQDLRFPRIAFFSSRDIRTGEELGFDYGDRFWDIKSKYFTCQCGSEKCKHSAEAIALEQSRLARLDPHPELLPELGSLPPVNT
The experiment in a line: Inhibition of G9a using histone H3 as substrate preincubated for 10 mins followed by addition of [3H]SAM and incubated for 60 mins. An outline of the steps:
as §1

For assay [5], the target named is T1, Histone-lysine N-methyltransferase EZH2. Description: Inhibition of EZH2-mediated nuclear H3K27 methylation in human HCC1806 cells at >1000 nM after 72 hrs by immunofluorescence analysis. The class given is cell-based. Summed up:
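HCC1806 breast cancer cells were exposed to compound for 72 h. Nuclear H3K27me3 was quantified by an immunofluorescence imaging assay and normalized to total H3. […] Values are the mean of at least three independent replicates.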
Target sequence in this assay (Q15910 whole entry, looked up): as the sequence (Q15910 whole entry, looked up) above

Assay [6] concerns the target T3, Histone-lysine N-methyltransferase SETD7 (Homo sapiens, UniProt Q8WTS6).
T3 sequence (Q8WTS6 whole entry): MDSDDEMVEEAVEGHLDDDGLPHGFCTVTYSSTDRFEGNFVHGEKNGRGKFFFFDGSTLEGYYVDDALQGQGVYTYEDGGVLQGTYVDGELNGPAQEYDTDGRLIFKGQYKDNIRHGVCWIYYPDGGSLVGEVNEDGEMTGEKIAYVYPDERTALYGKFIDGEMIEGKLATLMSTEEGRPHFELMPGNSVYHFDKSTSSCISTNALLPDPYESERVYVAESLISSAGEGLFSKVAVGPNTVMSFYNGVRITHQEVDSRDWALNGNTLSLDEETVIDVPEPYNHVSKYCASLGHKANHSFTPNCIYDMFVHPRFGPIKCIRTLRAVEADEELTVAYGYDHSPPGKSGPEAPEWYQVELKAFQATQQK
Description: Inhibition of SET7 using histone H3 as substrate preincubated for 10 mins followed by addition of [3H]SAM and incubated for 60 mins. Summed up: as §1

Assay [7] deals with T1, Histone-lysine N-methyltransferase EZH2. Description: Inhibition of EZH2-mediated proliferation of human […] cells after 6 days by chemiluminescence analysis. The class given is cell-based.
Target sequence in this assay (Q15910 whole entry, looked up): as the sequence (Q15910 whole entry, looked up) above
The target is the same in assay [8]. The experiment in a line: Inhibition of EZH2-mediated proliferation of human PC3 cells after 6 days by chemiluminescence analysis. In kind it is cell-based. The settings on record: PC-3.
Target sequence in this assay (Q15910 whole entry, looked up): as the sequence (Q15910 whole entry, looked up) above
For assay [9] the target is unchanged. The experiment in a line: Inhibition of EZH2-mediated proliferation of human ZR-75-1 cells after 6 days by chemiluminescence analysis. In kind it is cell-based.
Target sequence in this assay (Q15910 whole entry, looked up): as the sequence (Q15910 whole entry, looked up) above
The target is the same in assay [10]. Description: Inhibition of EZH2-mediated proliferation of human SKBR3 cells after 6 days by chemiluminescence analysis. In kind it is cell-based. To be noted: SK-BR-3.
Target sequence in this assay (Q15910 whole entry, looked up): as the sequence (Q15910 whole entry, looked up) above
The target is the same in assay [11]. Description: Inhibition of EZH2-mediated nuclear H3K27 methylation in human HCC1806 cells after 72 hrs by immunofluorescence analysis. In kind it is cell-based. Summed up: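 HCC1806 breast cancer cells were exposed to compound for 72 h. Nuclear H3K27me3 was quantified by an immunofluorescence imaging assay and normalized to total H3. Values are the mean of at least three independent replicates.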

The target of assay [12] is Histone-lysine N-methyltransferase 2A (Homo sapiens, UniProt Q03164). The experiment in a line: Inhibition of MLL1 using core histone as substrate preincubated for 10 mins followed by addition of [3H]SAM and incubated for 60 mins. An outline of the steps: as §1
Assay [13] deals with Histone-lysine N-methyltransferase 2C (Homo sapiens, UniProt Q8NEZ4). Description: Inhibition of MLL3 using core histone as substrate preincubated for 10 mins followed by addition of [3H]SAM and incubated for 60 mins. An outline of the steps: as §1
Assay [14] has as its target Histone-lysine N-methyltransferase 2B (Homo sapiens, UniProt Q9UMN6). Description: Inhibition of MLL4 using core histone as substrate preincubated for 10 mins followed by addition of [3H]SAM and incubated for 60 mins. Summed up: as §1
Assay [15] concerns the target Histone-lysine N-methyltransferase 2D (Homo sapiens, UniProt O14686). The experiment in a line: Inhibition of MLL2 using core histone as substrate preincubated for 10 mins followed by addition of [3H]SAM and incubated for 60 mins. An outline of the steps: as §1

The source made the active and inactive calls. The calls are words filed in the database; no cut-off is given here. Where only a bound is given, the exact number is not on record here.

Sequence of DNA (cytosine-5)-methyltransferase 1 (P26358 whole entry): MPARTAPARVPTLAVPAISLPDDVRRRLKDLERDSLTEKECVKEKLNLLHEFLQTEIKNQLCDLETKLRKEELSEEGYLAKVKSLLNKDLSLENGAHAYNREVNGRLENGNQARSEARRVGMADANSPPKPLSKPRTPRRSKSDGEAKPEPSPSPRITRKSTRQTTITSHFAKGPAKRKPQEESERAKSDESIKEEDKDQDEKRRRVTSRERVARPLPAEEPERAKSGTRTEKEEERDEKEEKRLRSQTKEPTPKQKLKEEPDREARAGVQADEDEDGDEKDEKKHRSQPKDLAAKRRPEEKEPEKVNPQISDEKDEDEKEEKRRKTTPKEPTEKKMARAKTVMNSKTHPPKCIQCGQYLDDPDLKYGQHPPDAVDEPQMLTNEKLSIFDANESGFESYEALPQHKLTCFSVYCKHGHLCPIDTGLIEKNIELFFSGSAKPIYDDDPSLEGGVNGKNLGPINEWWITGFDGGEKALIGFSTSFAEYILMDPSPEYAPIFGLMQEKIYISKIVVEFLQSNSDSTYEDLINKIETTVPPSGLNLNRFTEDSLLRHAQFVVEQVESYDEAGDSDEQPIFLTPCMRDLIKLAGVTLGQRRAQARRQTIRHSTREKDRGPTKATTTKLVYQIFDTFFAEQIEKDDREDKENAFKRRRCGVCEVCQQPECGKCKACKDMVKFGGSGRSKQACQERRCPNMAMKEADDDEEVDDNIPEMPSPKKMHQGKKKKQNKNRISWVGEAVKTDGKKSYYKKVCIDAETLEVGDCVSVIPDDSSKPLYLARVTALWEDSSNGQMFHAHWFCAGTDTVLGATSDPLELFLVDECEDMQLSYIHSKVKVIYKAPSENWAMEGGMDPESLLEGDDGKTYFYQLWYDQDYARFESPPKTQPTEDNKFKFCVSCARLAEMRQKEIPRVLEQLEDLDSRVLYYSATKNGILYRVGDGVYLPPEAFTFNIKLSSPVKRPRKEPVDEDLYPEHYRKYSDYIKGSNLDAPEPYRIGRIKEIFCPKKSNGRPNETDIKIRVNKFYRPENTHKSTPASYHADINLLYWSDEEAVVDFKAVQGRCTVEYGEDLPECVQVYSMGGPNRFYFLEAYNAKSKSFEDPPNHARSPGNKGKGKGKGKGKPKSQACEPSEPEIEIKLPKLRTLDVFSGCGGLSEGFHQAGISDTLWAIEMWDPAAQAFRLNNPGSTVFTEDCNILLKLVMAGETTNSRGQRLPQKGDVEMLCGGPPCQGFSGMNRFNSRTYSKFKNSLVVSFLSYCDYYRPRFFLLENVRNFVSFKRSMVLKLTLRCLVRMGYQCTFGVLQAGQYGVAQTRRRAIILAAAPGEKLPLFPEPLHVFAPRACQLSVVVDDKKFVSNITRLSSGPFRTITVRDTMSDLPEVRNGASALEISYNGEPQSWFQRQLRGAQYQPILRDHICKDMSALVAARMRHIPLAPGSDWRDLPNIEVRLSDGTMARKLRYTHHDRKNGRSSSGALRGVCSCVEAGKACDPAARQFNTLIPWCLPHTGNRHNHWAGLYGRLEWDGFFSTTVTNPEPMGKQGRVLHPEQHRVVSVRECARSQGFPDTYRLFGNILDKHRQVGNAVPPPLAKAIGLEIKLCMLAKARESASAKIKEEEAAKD

As a reminder, the inhibition is the relative decrease from the control value, in per cent. The term IC50 denotes the point on the concentration scale where inhibition reaches its midpoint. `Cc1cc(C)c(CNC(=O)c2cc(-c3ccc(N4CCN(C)CC4)nc3)cc3c2cnn3C(C)C)c(=O)[nH]1`: in assay [1], the Ki amounted to 0.0079 µM. For the same compound, the inhibition result in assay [2], in assay [7], in [8], in assay [9] and in [10] was “Active” each time. The IC50 is more than 100 µM in [3], more than 100 µM in assay [4], 214 µM in assay [6] and 0.324 µM in assay [11]. Further, the inhibition in assay [5] is more than 90%; in [11], “Dose-dependent effect”.

Consider `CCCc1cc(C)[nH]c(=O)c1CNC(=O)c1cc(-c2ccnc(N3CCN(C)CC3)c2)cc2c1cnn2C(C)C`, for which the Ki in assay [1] turned out to be 0.0012 µM. Besides, the IC50 in [3] was more than 100 µM; in assay [12] it was more than 100 µM; in [4], more than 100 µM; in [13], more than 100 µM; in assay [6], 63 µM; in [14] it was more than 100 µM. For the same compound, the IC50 is 0.174 µM in [11] and more than 100 µM in assay [15].

Consider `CCCc1cc(C)[nH]c(=O)c1CNC(=O)c1cc(-c2ccc(N3CCN(C)CC3)nc2)cc2c1cnn2C(C)C`, for which the Ki in assay [1] amounted to 0.0006 µM. Also, the IC50 in assay [3] is 121 µM; in assay [4] it was more than 100 µM; in assay [6] it was 49 µM; in assay [11], 0.079 µM.
